From ChEMBL document CHEMBL1154114, “7-((4-Substituted)piperazin-1-yl) derivatives of ciprofloxacin: synthesis and in vitro biological evaluation as potential antitumor agents” (Bioorg Med Chem, 2009)

System: LoVo
Assay: Antitumor activity against human LoVo cells after 5 days by MTT assay
Type: functional, cell-based
Details: 120 h
How it was run: (§1)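 Five human cancer lines (prostate PC-3, glioblastoma U373-MG, colorectal LoVo, NSCLC A549, breast MCF-7) plated at 10⁴ to 3×10⁴ cells/mL depending on cell type, allowed 24 h to attach, then cultured 120 h with or without drug at nine concentrations. MTT reduction to formazan read at 570 nm (reference 630 nm).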

Question: With `CC(C)(C)C(=O)N1CCN(c2cc3c(cc2F)c(=O)c(C(=O)O)cn3C2CC2)CC1` as the molecule, how does the IC50 read?
Answer: 93 µM

Question: With `CCCCCC(=O)OCC(=O)N1CCN(c2cc3c(cc2F)c(=O)c(C(=O)O)cn3C2CC2)CC1` as the molecule, how does the IC50 read?
Answer: 27 µM

Question: Which IC50 does the source give for `CCCCCCCCCC(=O)N1CCN(c2cc3c(cc2F)c(=O)c(C(=O)O)cn3C2CC2)CC1` here?
Answer: 7 µM

Question: With `CCCCCCCCCCOC(=O)N1CCN(c2cc3c(cc2F)c(=O)c(C(=O)O)cn3C2CC2)CC1` as the molecule, how does the IC50 read?
Answer: 32 µM

Question: With `CCCC(=O)OCC(=O)N1CCN(c2cc3c(cc2F)c(=O)c(C(=O)O)cn3C2CC2)CC1` as the molecule, how does the IC50 read?
Answer: 613 µM

Question: Which IC50 does the source give for `CCCCCCCCCCC(=O)OCC(=O)N1CCN(c2cc3c(cc2F)c(=O)c(C(=O)O)cn3C2CC2)CC1` here?
Answer: 828 µM

Question: With `CCCCCCCCCCCCOC(=O)N1CCN(c2cc3c(cc2F)c(=O)c(C(=O)O)cn3C2CC2)CC1` as the molecule, how does the IC50 read?
Answer: 347 µM

Question: For `CCCCCCCCCCCCCCCC(=O)OCC(=O)N1CCN(c2cc3c(cc2F)c(=O)c(C(=O)O)cn3C2CC2)CC1`, which IC50 is on record?
Answer: 75 µM

System: MG-63
Assay: Inhibition of human MG63 cell proliferation assessed as bromodeoxyuridine incorporation during DNA synthesis after 48 hrs by ELISA
Type: functional, cell-based
Details: MG-63, 48 h

Question: With `COc1c(N2C[C@@H]3CCCN[C@@H]3C2)c(F)cc2c(=O)c(C(=O)O)cn(C3CC3)c12` [MOXIFLOXACIN] as the molecule, how does the IC50 read?
Answer: 230 µM

System: SK-MEL
Assay: Inhibition of human SK-MEL cell proliferation by MTT assay
Type: functional, cell-based
Details: not given

Question: For `CCn1cc(C(=O)O)c(=O)c2cc(F)c(N3CCNCC3)nc21` [ENOXACIN], which IC50 is on record?
Answer: 196 µM

System: NCI-H460
Assay: Inhibition of human NCI-H460 cell proliferation by sulphorodhamine B assay
Type: functional, cell-based
Details: not given

Question: For `CCn1cc(C(=O)O)c(=O)c2cc(F)c(N3CCNCC3)nc21` [ENOXACIN], which IC50 is on record?
Answer: 36 µM

System: MCF7
Assay: Inhibition of human MCF7 cell proliferation by MTT assay
Type: functional, cell-based
Details: not given

Question: For `CCn1cc(C(=O)O)c(=O)c2cc(F)c(N3CCNCC3)nc21` [ENOXACIN], which IC50 is on record?
Answer: 193 µM

System: PC-3
Assay: Antitumor activity against human PC3 cells after 5 days by MTT assay
Type: functional, cell-based
Details: PC-3, 120 h
How it was run: as §1

Question: For `CC(C)(C)C(=O)N1CCN(c2cc3c(cc2F)c(=O)c(C(=O)O)cn3C2CC2)CC1`, which IC50 is on record?
Answer: 246 µM

Question: Which IC50 does the source give for `CCCCCC(=O)OCC(=O)N1CCN(c2cc3c(cc2F)c(=O)c(C(=O)O)cn3C2CC2)CC1` here?
Answer: 14 µM

Question: Which IC50 does the source give for `CCCCCCCCCC(=O)N1CCN(c2cc3c(cc2F)c(=O)c(C(=O)O)cn3C2CC2)CC1` here?
Answer: 4 µM

Question: With `CCCCCCCCCCOC(=O)N1CCN(c2cc3c(cc2F)c(=O)c(C(=O)O)cn3C2CC2)CC1` as the molecule, how does the IC50 read?
Answer: 24 µM

Question: Which IC50 does the source give for `CCCC(=O)OCC(=O)N1CCN(c2cc3c(cc2F)c(=O)c(C(=O)O)cn3C2CC2)CC1` here?
Answer: 715 µM

Question: For `CCCCCCCCCCCCOC(=O)N1CCN(c2cc3c(cc2F)c(=O)c(C(=O)O)cn3C2CC2)CC1`, which IC50 is on record?
Answer: 217 µM

Question: Which IC50 does the source give for `CCCCCCCCCCCCCCCC(=O)OCC(=O)N1CCN(c2cc3c(cc2F)c(=O)c(C(=O)O)cn3C2CC2)CC1` here?
Answer: 30 µM

System: MCF7
Assay: Antitumor activity against human MCF7 cells after 5 days by MTT assay
Type: functional, cell-based
Details: MCF7, 120 h
How it was run: as §1

Question: With `CC(C)(C)C(=O)N1CCN(c2cc3c(cc2F)c(=O)c(C(=O)O)cn3C2CC2)CC1` as the molecule, how does the IC50 read?
Answer: 85 µM

Question: For `CCCCCC(=O)OCC(=O)N1CCN(c2cc3c(cc2F)c(=O)c(C(=O)O)cn3C2CC2)CC1`, which IC50 is on record?
Answer: 72 µM

Question: With `CCCCCCCCCC(=O)N1CCN(c2cc3c(cc2F)c(=O)c(C(=O)O)cn3C2CC2)CC1` as the molecule, how does the IC50 read?
Answer: 20 µM

Question: For `CCCCCCCCCCOC(=O)N1CCN(c2cc3c(cc2F)c(=O)c(C(=O)O)cn3C2CC2)CC1`, which IC50 is on record?
Answer: 20 µM

Question: For `CCCC(=O)OCC(=O)N1CCN(c2cc3c(cc2F)c(=O)c(C(=O)O)cn3C2CC2)CC1`, which IC50 is on record?
Answer: 1000 µM

Question: Which IC50 does the source give for `CCCCCCCCCCC(=O)OCC(=O)N1CCN(c2cc3c(cc2F)c(=O)c(C(=O)O)cn3C2CC2)CC1` here?
Answer: 816 µM

Question: With `CCCCCCCCCCCCOC(=O)N1CCN(c2cc3c(cc2F)c(=O)c(C(=O)O)cn3C2CC2)CC1` as the molecule, how does the IC50 read?
Answer: 200 µM

Question: With `CCCCCCCCCCCCCCCC(=O)OCC(=O)N1CCN(c2cc3c(cc2F)c(=O)c(C(=O)O)cn3C2CC2)CC1` as the molecule, how does the IC50 read?
Answer: 56 µM

System: HeLa
Assay: Inhibition of human HeLa cell proliferation assessed as bromodeoxyuridine incorporation during DNA synthesis after 48 hrs by ELISA
Type: functional, cell-based
Details: not given

Question: With `COc1c(N2C[C@@H]3CCCN[C@@H]3C2)c(F)cc2c(=O)c(C(=O)O)cn(C3CC3)c12` [MOXIFLOXACIN] as the molecule, how does the IC50 read?
Answer: 320 µM

System: not listed separately
Assay: Stability in phosphate buffer of pH 7.4 after 6 days
Type: physicochemical
Details: read-out: Stability
How it was run: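 Compound dissolved at 1 mM in DMSO, diluted with phosphate buffer pH 7.4 to 1 mL, incubated sealed at 37 °C for 6 days. A t0 aliquot was held at 4 °C. HPLC with 280 nm detection and duplicate injections, with expected degradation products as references. Stability is taken as compound peak area over (compound + degradation product) peak area.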

Question: Which remaining at 144 h does the source give for `CCCCCC(=O)OCC(=O)N1CCN(c2cc3c(cc2F)c(=O)c(C(=O)O)cn3C2CC2)CC1` here?
Answer: > 99%

Question: For `CCCCCCCCCC(=O)N1CCN(c2cc3c(cc2F)c(=O)c(C(=O)O)cn3C2CC2)CC1`, which remaining at 144 h is on record?
Answer: 100%

Question: For `CCCC(=O)OCC(=O)N1CCN(c2cc3c(cc2F)c(=O)c(C(=O)O)cn3C2CC2)CC1`, which remaining at 144 h is on record?
Answer: 100%

System: not listed separately
Assay: Toxicity in ip dosed B6D2F1 mouse assessed as maximum tolerated dose after 28 days
Type: organism-based
Details: in vivo
How it was run: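 Healthy mice, three per group, each given a single ip dose and observed for up to 28 days. The MTD index is the highest single dose given without causing any deaths in the group.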

Question: With `CCCCCCCCCC(=O)N1CCN(c2cc3c(cc2F)c(=O)c(C(=O)O)cn3C2CC2)CC1` as the molecule, how does the MTD at 672 h read?
Answer: > 80 mg/kg

System: A-431
Assay: Inhibition of human A431 cell proliferation by MTT assay
Type: functional, cell-based
Details: not given

Question: With `CCn1cc(C(=O)O)c(=O)c2cc(F)c(N3CCNCC3)nc21` [ENOXACIN] as the molecule, how does the IC50 read?
Answer: 150 µM

System: EJ
Assay: Inhibition of human EJ cell proliferation by MTT assay
Type: functional, cell-based
Details: not given

Question: For `CCn1cc(C(=O)O)c(=O)c2cc(F)c(N3CCNCC3)nc21` [ENOXACIN], which IC50 is on record?
Answer: 178 µM

System: A549
Assay: Antitumor activity against human A549 cells after 5 days by MTT assay
Type: functional, cell-based
Details: A549, 120 h
How it was run: as §1

Question: Which IC50 does the source give for `CC(C)(C)C(=O)N1CCN(c2cc3c(cc2F)c(=O)c(C(=O)O)cn3C2CC2)CC1` here?
Answer: 509 µM

Question: Which IC50 does the source give for `CCCCCC(=O)OCC(=O)N1CCN(c2cc3c(cc2F)c(=O)c(C(=O)O)cn3C2CC2)CC1` here?
Answer: 20 µM

Question: With `CCCCCCCCCC(=O)N1CCN(c2cc3c(cc2F)c(=O)c(C(=O)O)cn3C2CC2)CC1` as the molecule, how does the IC50 read?
Answer: 3 µM

Question: For `CCCCCCCCCCOC(=O)N1CCN(c2cc3c(cc2F)c(=O)c(C(=O)O)cn3C2CC2)CC1`, which IC50 is on record?
Answer: 44 µM

Question: With `CCCC(=O)OCC(=O)N1CCN(c2cc3c(cc2F)c(=O)c(C(=O)O)cn3C2CC2)CC1` as the molecule, how does the IC50 read?
Answer: 456 µM

Question: For `CCCCCCCCCCC(=O)OCC(=O)N1CCN(c2cc3c(cc2F)c(=O)c(C(=O)O)cn3C2CC2)CC1`, which IC50 is on record?
Answer: > 1000 µM

Question: Which IC50 does the source give for `CCCCCCCCCCCCOC(=O)N1CCN(c2cc3c(cc2F)c(=O)c(C(=O)O)cn3C2CC2)CC1` here?
Answer: 273 µM

Question: Which IC50 does the source give for `CCCCCCCCCCCCCCCC(=O)OCC(=O)N1CCN(c2cc3c(cc2F)c(=O)c(C(=O)O)cn3C2CC2)CC1` here?
Answer: 112 µM

System: HeLa
Assay: Inhibition of human HeLa cell proliferation
Type: functional, cell-based
Details: not given

Question: With `CCn1cc(C(=O)O)c(=O)c2cc(F)c(N3CCNCC3)nc21` [ENOXACIN] as the molecule, how does the IC50 read?
Answer: 170 µM

System: not listed separately
Assay: Antitumor activity against human U373MG cells after 5 days by MTT assay
Type: functional, cell-based, U-373MG ATCC
Details: U373 MG, 120 h
How it was run: as §1

Question: With `CC(C)(C)C(=O)N1CCN(c2cc3c(cc2F)c(=O)c(C(=O)O)cn3C2CC2)CC1` as the molecule, how does the IC50 read?
Answer: 67 µM

Question: Which IC50 does the source give for `CCCCCC(=O)OCC(=O)N1CCN(c2cc3c(cc2F)c(=O)c(C(=O)O)cn3C2CC2)CC1` here?
Answer: 28 µM

Question: With `CCCCCCCCCC(=O)N1CCN(c2cc3c(cc2F)c(=O)c(C(=O)O)cn3C2CC2)CC1` as the molecule, how does the IC50 read?
Answer: 5 µM

Question: For `CCCCCCCCCCOC(=O)N1CCN(c2cc3c(cc2F)c(=O)c(C(=O)O)cn3C2CC2)CC1`, which IC50 is on record?
Answer: 401 µM

Question: With `CCCC(=O)OCC(=O)N1CCN(c2cc3c(cc2F)c(=O)c(C(=O)O)cn3C2CC2)CC1` as the molecule, how does the IC50 read?
Answer: 586 µM

Question: For `CCCCCCCCCCC(=O)OCC(=O)N1CCN(c2cc3c(cc2F)c(=O)c(C(=O)O)cn3C2CC2)CC1`, which IC50 is on record?
Answer: > 1000 µM

Question: Which IC50 does the source give for `CCCCCCCCCCCCOC(=O)N1CCN(c2cc3c(cc2F)c(=O)c(C(=O)O)cn3C2CC2)CC1` here?
Answer: 94 µM

Question: For `CCCCCCCCCCCCCCCC(=O)OCC(=O)N1CCN(c2cc3c(cc2F)c(=O)c(C(=O)O)cn3C2CC2)CC1`, which IC50 is on record?
Answer: 119 µM

System: SW480
Assay: Inhibition of human SW480 cell proliferation by MTT assay
Type: functional, cell-based
Details: not given

Question: Which IC50 does the source give for `CCn1cc(C(=O)O)c(=O)c2cc(F)c(N3CCNCC3)nc21` [ENOXACIN] here?
Answer: 159 µM

System: KB
Assay: Inhibition of human KB cell proliferation by MTT assay
Type: functional, cell-based
Details: not given

Question: With `CCn1cc(C(=O)O)c(=O)c2cc(F)c(N3CCNCC3)nc21` [ENOXACIN] as the molecule, how does the IC50 read?
Answer: 137 µM
